Measurements as given in ChEMBL document CHEMBL1131136, “4-(beta-Arylvinyl)-3-(beta-arylvinylketo)-1-ethyl-4-piperidinols and related compounds: a novel class of cytotoxic and anticancer agents” (J Med Chem, 1998).

Key:
[1] = system: L1210; assay: Cytotoxicity evaluated against L1210 cells.; type: functional, cell-based; conditions: Mus musculus
[2] = system: P388; assay: Cytotoxicity evaluated against P388 cells.; type: functional, cell-based; conditions: Mus musculus
[3] = organism: Homo sapiens; assay: Cytotoxicity evaluated against human tumor.; type: functional
Summary of the method: (§1)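 NCI panel of about 55 human tumor cell lines covering leukemia, melanoma, non-small-cell lung, colon, CNS, ovarian, renal, prostate and breast cancers, with some compounds tested on small-cell lung instead of prostate and breast.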

[4] = system: Mus musculus; assay: Percentage increase in the median time in days for the CAKI-1 treated tumor to reach a certain size compared to controls at the dose of 16.8 mg/kg; type: functional
Summary of the method: (§2)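 Human tumor xenografts passaged in athymic mice, tested by the NCI Developmental Therapeutics Program. %ILS is the percentage increase in median days for treated tumors to reach a set size versus untreated controls.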

[5] = system: Mus musculus; assay: Percentage increase in the median time in days for the COLO 205 treated tumor to reach a certain size compared to controls at the dose of 16.8 mg/kg; type: functional; summary of the method: as §2
[6] = system: Mus musculus; assay: Percentage increase in the median time in days for the KM12 treated tumor to reach a certain size compared to controls at the dose of 25 mg/kg; type: functional; summary of the method: as §2
[7] = system: Mus musculus; assay: Optimal value of the percentage reduction of the median treated CAKI-1 tumor weight compared to the median control tumor weight at the dose of 16.8 mg/kg; type: functional
Summary of the method: (§3)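 The NCI Developmental Therapeutics Program passaged human tumor xenografts in athymic mice. % T/C is the optimal ratio of median treated to median control tumor weight. Tumor-growth delay (% ILS) was the increase in median days for treated tumors to reach a set size compared with controls.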

[8] = system: Mus musculus; assay: Optimal value of the percentage reduction of the median treated COLO 205 tumor weight compared to the median control tumor weight at the dose of 16.8 mg/kg; type: functional; summary of the method: as §3
[9] = system: Mus musculus; assay: Optimal value of the percentage reduction of the median treated KM12 tumor weight compared to the median control tumor weight at the dose of 16.8 mg/kg; type: functional; summary of the method: as §3
[10] = organism: Homo sapiens; assay: Cytotoxicity evaluated against human tumor; type: functional; summary of the method: as §1
[11] = system: Mus musculus; assay: Percentage increase in the median time in days for the COLO 205 treated tumor to reach a certain size compared to controls at the dose of 200 mg/kg; type: functional; summary of the method: as §2
[12] = system: Mus musculus; assay: Percentage increase in the median time in days for the NCI-H522 treated tumor to reach a certain size compared to controls at the dose of 80 mg/kg; type: functional; summary of the method: as §2
[13] = system: Mus musculus; assay: Percentage increase in the median time in days for the SW-620 treated tumor to reach a certain size compared to controls at the dose of 80 mg/kg; type: functional; summary of the method: as §2
[14] = system: Mus musculus; assay: Optimal value of the percentage reduction of the median treated COLO 205 tumor weight compared to the median control tumor weight at the dose of 200 mg/kg; type: functional; summary of the method: as §3
[15] = system: Mus musculus; assay: Optimal value of the percentage reduction of the median treated NCI-H522 tumor weight compared to the median control tumor weight at the dose of 80 mg/kg; type: functional; summary of the method: as §3
[16] = system: Mus musculus; assay: Optimal value of the percentage reduction of the median treated SW-620 tumor weight compared to the median control tumor weight at the dose of 80 mg/kg; type: functional; summary of the method: as §3

| SMILES | IC50 [1] [µM] | IC50 [2] [µM] | IC50 [3] [µM] | other results |
| --- | --- | --- | --- | --- |
| CC[N+]1(C)CC[C@@](O)(/C=C/c2ccc(C)cc2)[C@H](C(=O)/C=C/c2ccc(C)cc2)C1 (stereo partly drawn) | 13.8 | 0.62 | – | – |
| CCN(CC)CCC(=O)/C=C/c1ccccc1 | 25.7 | 1.7 | 9.77 | – |
| CCN(CC)CCC(=O)c1ccc(OC)cc1 | 43.8 | 1.6 | – | – |
| CCN(CC)CCC(=O)/C=C/c1ccc(OC)cc1 | 44.3 | 0.67 | – | – |
| CCN1CC[C@@](O)(c2ccc(OC)cc2)[C@H](C(=O)c2ccc(OC)cc2)C1 | 13.5 | 4.17 | 19.5 | – |
| CC[N+]1(C)CC[C@@](O)(/C=C/c2ccccc2)[C@H](C(=O)/C=C/c2ccccc2)C1.[Br-] (stereo partly drawn) | – | 2.27 | 8.31 | ILS at 16.8 mg/kg [4]: 6%; ILS at 16.8 mg/kg [5]: 14%; ILS at 25 mg/kg [6]: 5%; T/C [7]: 43%; T/C [8]: 20%; T/C [9]: 45% |
| CCN(CC)CCC(=O)/C=C/c1ccc(C)cc1 | 52.9 | 1.1 | – | – |
| CCN1CC[C@@](O)(/C=C/c2ccc(OC)cc2)[C@H](C(=O)/C=C/c2ccc(OC)cc2)C1 | 25.6 | 5 | – | IC50 [10]: 8.31 µM |
| CCN1CC[C@@](O)(/C=C/c2ccc(Cl)cc2)[C@H](C(=O)/C=C/c2ccc(Cl)cc2)C1 | 6.96 | 1.1 | 25.7 | – |
| CCN1CC[C@@](O)(c2ccc(Cl)c(Cl)c2)[C@H](C(=O)c2ccc(Cl)c(Cl)c2)C1 | – | 3.11 | 16.6 | – |
| CCN1CC[C@@](O)(/C=C/c2ccc(C)cc2)[C@H](C(=O)/C=C/c2ccc(C)cc2)C1.Cl | 6.08 | 2.1 | 5.01 | ILS at 200 mg/kg [11]: 28%; ILS at 80 mg/kg [12]: -2%; ILS at 80 mg/kg [13]: 9%; T/C [14]: 57%; T/C [15]: 23%; T/C [16]: 32% |
| CC[N+]1(C)CC[C@@](O)(c2ccc(Cl)cc2)[C@H](C(=O)c2ccc(Cl)cc2)C1 (stereo partly drawn) | – | 1.5 | 12.9 | – |
| CCN1CC[C@@](O)(c2ccccc2)[C@H](C(=O)c2ccccc2)C1 | 20.1 | 1.07 | 30.2 | – |
| CC[N+]1(C)CC[C@@](O)(c2ccc(Cl)c(Cl)c2)[C@H](C(=O)c2ccc(Cl)c(Cl)c2)C1 (stereo partly drawn) | 33.6 | 2.3 | 9.54 | – |
| CC[N+]1(C)CC[C@@](O)(c2ccccc2)[C@H](C(=O)c2ccccc2)C1 (stereo partly drawn) | – | 1.3 | – | – |
| CCN1CC[C@@](O)(c2ccc(C)cc2)[C@H](C(=O)c2ccc(C)cc2)C1 | 38.2 | 8.6 | 25.1 | – |
| CCN1CC[C@@](O)(c2ccc(Cl)cc2)[C@H](C(=O)c2ccc(Cl)cc2)C1 | 15.7 | 5.14 | 83.2 | – |
| CCN(CC)CCC(=O)/C=C/c1ccc(Cl)cc1 | 41 | 0.3 | – | – |

| SMILES | IC50 [1] [µM] | IC50 [2] [µM] | IC50 [3] [µM] | other results |
| --- | --- | --- | --- | --- |
| CCN1CC[C@@](O)(c2ccc(O)cc2)[C@H](C(=O)c2ccc(O)cc2)C1 | 9.75 | 1.4 | 20.9 | – |
| CCN(CC)CCC(=O)c1ccccc1 | 20.3 | 2.6 | 25.1 | – |
| CCN1CC[C@@](O)(/C=C/c2ccc(C)cc2C)[C@H](C(=O)/C=C/c2ccc(C)cc2C)C1 | 20.9 | 2.59 | – | – |
| CC[N+]1(C)CC[C@@](O)(c2ccc(C)cc2)[C@H](C(=O)c2ccc(C)cc2)C1 (stereo partly drawn) | – | 2.1 | 50.1 | – |
| CCN(CC)CC(C)(C)C(=O)/C=C/c1ccc(Cl)cc1 | 6.39 | 2.2 | – | – |
| CC[N+]1(C)CC[C@@](O)(/C=C/c2ccc(Cl)c(Cl)c2)[C@H](C(=O)/C=C/c2ccc(Cl)c(Cl)c2)C1 (stereo partly drawn) | 21.4 | 0.64 | 2.19 | – |
| CCN(CC)CCC(=O)/C=C/c1ccc(Cl)c(Cl)c1 | 61.2 | 0.39 | 3.8 | – |
| O=C(CCN1CCN(CCC(=O)c2ccccc2)CC1)c1ccccc1 | 9.71 | 2.84 | – | – |
| N[C@@H](Cc1ccc(N(CCCl)CCCl)cc1)C(=O)O | – | – | 26.3 | – |
| O=C(/C=C/c1ccccc1)CCN1CCN(CCC(=O)/C=C/c2ccccc2)CC1 | 5.78 | 0.62 | 12 | – |
| CCN1CC[C@@](O)(/C=C/c2ccc(Cl)c(Cl)c2)[C@H](C(=O)/C=C/c2ccc(Cl)c(Cl)c2)C1 | – | 0.4 | 0.38 | – |
| CCN(CC)CCC(=O)c1ccc(Cl)cc1 | 36.9 | 3.2 | – | – |
| CCN(CC)CCC(=O)c1ccc(C)cc1 | 21.5 | 2.2 | 26.3 | – |
| CC[N+]1(C)CC[C@@](O)(c2ccc(OC)cc2)[C@H](C(=O)c2ccc(OC)cc2)C1 (stereo partly drawn) | – | 0.98 | 10.2 | – |
| CCN(CC)CCC(=O)c1ccc(Cl)c(Cl)c1 | 36.4 | 0.31 | 32.4 | – |
| CCN1CC[C@@](O)(/C=C/c2ccccc2)[C@H](C(=O)/C=C/c2ccccc2)C1 | 5.3 | 1.4 | 2.75 | – |
| CCN1CC[C@@](O)(/C=C/c2ccccc2C)[C@H](C(=O)/C=C/c2ccccc2C)C1 | 12.6 | 1.89 | 2.46 | – |
